In publication PMC10339703 (Clinical and Translational Science, 2023):

How the values were obtained:
[1] = tested on: Pro‐C3; assay: Serum PD biomarker Pro-C3; type: in vivo, human; settings: MAD; statistically significant after a single dose but not after multiple doses
How it was run: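 Oral tablets b.i.d. for 14 days (morning only day 14), 25–200 mg, in healthy adults randomized 6:2 versus placebo. Morning doses followed ≥10 h fasting; other doses came ≥1 h after a meal. Serum drawn predose and 2, 4, 6, 12 h after day 1 morning dose, day 2/7 predose, and predose to 72 h after day 14 dose. Pro-C3 measured by validated ELISA; AUEC0‑12h computed.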

[2] = tested on: CYP2C19, CYP2D6, CYP3A4, UGT2B4, and UGT2B7; assay: Inhibition of CYP and UGT enzymes; type: in vitro ADME; settings: at therapeutic concentration ranges; data on file

For O[C@H]1CCCN[C@@H]1CCCn1cnc2c(Cl)c(Cl)ccc21 [Bersiporocin], the “mean AUEC0‐12h for serum Pro‐C3 compared to the placebo‐treated group” value [1] was “lower” and the “inhibition of CYP and UGT enzymes” value [2] was “did not inhibit”.
